What was measured:
Phosphodiesterase 1 = Phosphodiesterase 1 (Bos taurus, UniProt Q01061+P14100); experiment: Inhibition of bovine calmodulin-activated cAMP dependent phosphodiesterase; format: protein assay
How it was run: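 Crude bovine heart PDE preparation containing calmodulin and Ca²⁺ (0.2 milliunit). Incubated 20 min at 37 °C with 0.1 mM [8-³H]cAMP and graded drug concentrations in 30 mM Tris-HCl, 3 mM MgSO₄, 0.6 mM AMP. Stopped with ZnSO₄; Ba(OH)₂ precipitated AMP with BaSO₄; supernatant radioactivity counted. IC50 is the concentration giving 50% inhibition.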

L1210 [1] = experiment: Intracellular level of conjugate in L1210 cells in the presence of DFMO at 25 uM; format: functional, cell-based; conditions: Mus musculus
How it was run: (§1)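 L1210 cells in RPMI 1640/10% FCS with 2 mM aminoguanidine, seeded at 4 × 10⁴ cells/mL. Conjugate, with or without 5 mM DFMO, added at seeding; cells cultured 48 h, washed in cold NaCl, and extracted with 0.2 N HClO₄. Conjugate and free putrescine, spermidine and spermine quantified by ion-pair HPLC (UV 254 nm, fluorescence ex 345/em 455 nm); normalised to protein. Student's t-test, p<0.05.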

L1210 [2] = experiment: Intracellular level of putrescine in L1210 cells in the absence of DFMO at 25 uM; format: functional, cell-based; conditions: Mus musculus; how it was run: as §1
L1210 [3] = experiment: Intracellular level of spermidine in L1210 cells in the presence of DFMO at 25 uM; format: functional, cell-based; conditions: Mus musculus; how it was run: as §1
L1210 [4] = experiment: Intracellular level of spermine in L1210 cells in the absence of DFMO at 25 uM; format: functional, cell-based; conditions: Mus musculus; how it was run: as §1
L1210 [5] = experiment: Intracellular level of spermine in L1210 cells in the presence of DFMO at 25 uM; format: functional, cell-based; conditions: Mus musculus; how it was run: as §1
[6] = Selectivity for uptake in CHO cell line over CHO-MG cell line at 25 uM; format: functional, Cricetulus griseus
How it was run: (§2)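 Ratio of intracellular conjugate level in CHO over CHO-MG cells. Both lines were exposed to conjugate 24 h after seeding at 2 × 10⁵ cells/mL, for 24 h with 2 mM aminoguanidine in the medium. Levels were measured by ion-pair HPLC of perchloric extracts and normalised to protein (nmol/mg).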

CHO-MG [7] = experiment: Inhibition of cell growth in CHO-MG cells in the presence of DFMO; format: functional, cell-based; conditions: Cricetulus griseus
How it was run: (§3)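 L1210 cells seeded at 5 × 10⁴ cells/mL with conjugate added at seeding; CHO/CHO-MG plated at 2 × 10³ cells/mL with conjugate added after overnight (24 h). 5 mM DFMO added together with conjugate; medium contains 2 mM aminoguanidine. After 48 h, growth read by MTT formazan absorbance at 540 nm. IC50 is 50% growth inhibition; mean of three determinations.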

CHO [8] = experiment: Cellular uptake in CHO cells at 25 uM; format: ADME, cell-based, Cricetulus griseus; conditions: chinese hamster
How it was run: (§4)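 CHO (RPMI 1640, 10% FCS, 2 mM aminoguanidine) and CHO-MG (plus L-proline) cells seeded at 2 × 10⁵ cells/mL. Conjugate added 24 h after seeding and cells harvested 24 h later, then washed in cold 0.14 M NaCl and sonicated in 0.2 N HClO₄. Supernatant analysed by ion-pair reversed-phase HPLC (n-octanesulfonate), expressed as nmol/mg protein; mean ± SD of three determinations.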

CHO-MG [9] = experiment: Cellular uptake in CHO-MG cells at 25 uM; format: ADME, cell-based, Cricetulus griseus; conditions: chinese hamster; how it was run: as §4
L1210 [10] = experiment: Intracellular level of putrescine in L1210 cells in the presence of DFMO at 25 uM; format: functional, cell-based; conditions: Mus musculus; how it was run: as §1
L1210 [11] = experiment: Intracellular level of spermidine in L1210 cells in the absence of DFMO at 25 uM; format: functional, cell-based; conditions: Mus musculus; how it was run: as §1
L1210 [12] = experiment: Intracellular level of conjugate in L1210 cells in the absence of DFMO at 25 uM; format: functional, cell-based; conditions: Mus musculus; how it was run: as §1
CHO [13] = experiment: Inhibition of cell growth in CHO cells in the presence of DFMO; format: functional, cell-based; conditions: Cricetulus griseus; how it was run: as §3
L1210 [14] = experiment: Intracellular level of spermine in L1210 cells in the absence of DFMO at 20 uM; format: functional, cell-based; conditions: Mus musculus; how it was run: as §1
L1210 [15] = experiment: Intracellular level of spermine in L1210 cells in the presence of DFMO at 20 uM; format: functional, cell-based; conditions: Mus musculus; how it was run: as §1
L1210 [16] = experiment: Intracellular level of conjugate in L1210 cells in the absence of DFMO at 20 uM; format: functional, cell-based; conditions: Mus musculus; how it was run: as §1
L1210 [17] = experiment: Intracellular level of polyamine in L1210 cells in the presence of DFMO at 20 uM; format: functional, cell-based; conditions: Mus musculus; how it was run: as §1
L1210 [18] = experiment: Inhibition of cell growth in L1210 cells in the presence of DFMO; format: functional, cell-based; conditions: Mus musculus; how it was run: as §3
L1210 [19] = experiment: Intracellular level of putrescine in L1210 cells in the absence of DFMO at 20 uM; format: functional, cell-based; conditions: Mus musculus; how it was run: as §1
L1210 [20] = experiment: Intracellular level of putrescine in L1210 cells in the presence of DFMO at 20 uM; format: functional, cell-based; conditions: Mus musculus; how it was run: as §1
L1210 [21] = experiment: Intracellular level of spermidine in L1210 cells in the absence of DFMO at 20 uM; format: functional, cell-based; conditions: Mus musculus; how it was run: as §1
L1210 [22] = experiment: Intracellular level of spermidine in L1210 cells in the presence of DFMO at 20 uM; format: functional, cell-based; conditions: Mus musculus; how it was run: as §1
L1210 [23] = experiment: Intracellular level of conjugate in L1210 cells in the presence of DFMO at 10 uM; format: functional, cell-based; conditions: Mus musculus; how it was run: as §1
CHO [24] = experiment: Cellular uptake in CHO cells at 50 uM; format: ADME, cell-based, Cricetulus griseus; conditions: chinese hamster; how it was run: as §4
CHO-MG [25] = experiment: Cellular uptake in CHO-MG cells at 50 uM; format: ADME, cell-based, Cricetulus griseus; conditions: chinese hamster; how it was run: as §4
[26] = Selectivity for uptake CHO cell line over CHO-MG cell line at 50 uM; format: functional, Cricetulus griseus; how it was run: as §2
L1210 [27] = experiment: Intracellular level of putrescine in L1210 cells in the absence of DFMO at 10 uM; format: functional, cell-based; conditions: Mus musculus; how it was run: as §1
L1210 [28] = experiment: Intracellular level of putrescine in L1210 cells in the presence of DFMO at 10 uM; format: functional, cell-based; conditions: Mus musculus; how it was run: as §1
L1210 [29] = experiment: Intracellular level of spermine in L1210 cells in the absence of DFMO at 10 uM; format: functional, cell-based; conditions: Mus musculus; how it was run: as §1
L1210 [30] = experiment: Intracellular level of conjugate in L1210 cells in the absence of DFMO at 10 uM; format: functional, cell-based; conditions: Mus musculus; how it was run: as §1
L1210 [31] = experiment: Intracellular level of spermine in L1210 cells in the presence of DFMO at 10 uM; format: functional, cell-based; conditions: Mus musculus; how it was run: as §1
L1210 [32] = experiment: Intracellular level of spermidine in L1210 cells in the absence of DFMO at 10 uM; format: functional, cell-based; conditions: Mus musculus; how it was run: as §1
L1210 [33] = experiment: Intracellular level of spermidine in L1210 cells in the presence of DFMO at 10 uM; format: functional, cell-based; conditions: Mus musculus; how it was run: as §1

## CC1C[C@]2(C)C(NCCCO)=Nc3ccccc3[C@@H]2N(C)c2ccccc21 (some centres not stated)
Phosphodiesterase 1
  IC50: > 500 µM

## CN(c1ccccc1)C1c2ccccc2N=C(NCCCNCCCCN)C1(C)C (configuration not stated)
L1210 [1]
  Drug uptake: 0.66 nmol/mg
L1210 [2]
  Drug uptake: 0.65 nmol/mg
L1210 [3]
  Drug uptake: 1.4 nmol/mg
L1210 [4]
  Drug uptake: 10 nmol/mg
L1210 [5]
  Drug uptake: 10 nmol/mg
[6]
  Selectivity ratio: 1
Phosphodiesterase 1
  IC50: 30 µM
CHO-MG [7]
  IC50: > 100 µM
CHO [8]
  Drug uptake: 2.9 nmol/mg
CHO-MG [9]
  Drug uptake: 3.1 nmol/mg
L1210 [10]
  Drug uptake: 0.12 nmol/mg
L1210 [11]
  Drug uptake: 21 nmol/mg
L1210 [12]
  Drug uptake: 0.64 nmol/mg

## CNc1cccc2c1[C@H](C)C[C@]1(C)C(NCCCCN)=Nc3ccccc3[C@H]21
CHO [13]
  IC50: 57 µM
L1210 [14]
  Drug uptake: 8.9 nmol/mg
L1210 [15]
  Drug uptake: 10 nmol/mg
L1210 [16]
  Drug uptake: 23 nmol/mg
L1210 [17]
  Drug uptake: 8.2 nmol/mg
L1210 [18]
  IC50: 56 µM
[6]
  Selectivity ratio: 1.1
Phosphodiesterase 1
  IC50: 70 µM
CHO-MG [7]
  IC50: 30 µM
CHO [8]
  Drug uptake: 8.1 nmol/mg
CHO-MG [9]
  Drug uptake: 7.2 nmol/mg
L1210 [19]
  Drug uptake: 1.6 nmol/mg
L1210 [20]
  Drug uptake: 1 nmol/mg
L1210 [21]
  Drug uptake: 14 nmol/mg
L1210 [22]
  Drug uptake: 2.1 nmol/mg

## CN(c1ccccc1)C1c2ccccc2N=C(NCCCNCCCCNCCCN)C1(C)C (configuration not stated)
L1210 [23]
  Drug uptake: 2.6 nmol/mg
CHO [24]
  Drug uptake: 3.3 nmol/mg
CHO-MG [25]
  Drug uptake: 3.2 nmol/mg
[26]
  Selectivity ratio: 1
L1210 [27]
  Drug uptake: 0.41 nmol/mg
L1210 [28]
  Drug uptake: 0.02 nmol/mg
L1210 [29]
  Drug uptake: 9.5 nmol/mg
L1210 [30]
  Drug uptake: 1.8 nmol/mg
L1210 [31]
  Drug uptake: 7.6 nmol/mg
L1210 [18]
  IC50: 2.3 µM
Phosphodiesterase 1
  IC50: 8 µM
L1210 [32]
  Drug uptake: 16 nmol/mg
L1210 [33]
  Drug uptake: 0.6 nmol/mg

Reference: ChEMBL document CHEMBL1148584, “Effect of polyamine homologation on the transport and biological properties of heterocyclic amidines” (J Med Chem, 2006)
